From ChEMBL document CHEMBL1268937, “Design of more potent squalene synthase inhibitors with multiple activities” (Bioorg Med Chem, 2010)
The source made the active and inactive calls. The rule behind the calls is not given here.

Experiments:
Rattus norvegicus [1] = test: Antiinflammatory activity in Wistar rat assessed as inhibition of carrageenan-induced paw edema at 300 umol/kg, ip after 3.5 hrs; assay type: functional; parameters: scale not given: the % may be the effect or the level left
How it was run: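 Male Wistar rats (150–180 g) received 0.1 mL of 2% w/v carrageenan in saline intradermally into the right hind paw; the left paw served as control. Compounds were given ip right after carrageenan. Edema was taken as paw weight increase at 3.5 h and expressed as % inhibition versus the control group. Means of 8–10 rats; Student's t-test.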

Liver microsomes = test: Antioxidant activity in rat hepatic microsomes assessed as inhibition of lipid peroxidation after 45 min by spectrophotometric analysis; assay type: functional, Microsome
How it was run: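 Non-enzymatic peroxidation of rat hepatic microsomal lipids in buffer (150 mM, pH 7.4). Compounds in DMSO, 10 µM–1 mM. Started with fresh FeSO4 and incubated at 37 °C for 45 min. Thiobarbituric acid-reactive material read at 535 against 600 nm. Run in duplicate.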

Squalene synthase = biological target: T1, Squalene synthase (Rattus norvegicus, UniProt Q02769); test: Inhibition of squalene synthase in rat liver microsomes assessed as [3H] FPP to squalene conversion level after 10 mins by scintillation counting; parameters: species or system Microsome
T1 sequence (Q02769 whole entry): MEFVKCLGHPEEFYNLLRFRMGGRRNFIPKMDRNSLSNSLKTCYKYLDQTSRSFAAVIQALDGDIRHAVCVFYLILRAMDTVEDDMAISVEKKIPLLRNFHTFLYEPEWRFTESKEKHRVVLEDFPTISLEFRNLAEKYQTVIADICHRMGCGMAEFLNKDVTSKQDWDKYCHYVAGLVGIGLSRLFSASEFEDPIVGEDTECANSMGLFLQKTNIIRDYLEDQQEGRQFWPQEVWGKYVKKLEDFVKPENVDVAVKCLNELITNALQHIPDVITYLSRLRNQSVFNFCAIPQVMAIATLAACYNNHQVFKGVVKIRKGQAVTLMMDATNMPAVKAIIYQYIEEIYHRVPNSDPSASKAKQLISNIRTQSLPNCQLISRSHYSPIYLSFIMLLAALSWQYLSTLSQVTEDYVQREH
How it was run: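 Rat liver microsomes (18 µg protein/mL) in 50 mM phosphate pH 7.4 with 10 mM MgCl2 and 0.5 mM NADPH, preincubated with compounds for 10 min at 37 °C. Started with [3H]FPP and run for 10 min at 37 °C. Stopped with 15% ethanolic KOH, then 65 °C for 30 min. Squalene extracted into petroleum ether, washed and counted by scintillation. Triplicates; IC50 is the concentration giving 50% inhibition.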

Rattus norvegicus [2] = test: Antidyslipidemic activity against triton WR-1339-induced hyperlipidemia in rat assessed as reduction in plasma triglyceride level at 56 umol/kg, ip after 24 hrs relative to control; assay type: functional; parameters: scale not given: the % may be the effect or the level left
How it was run: (§1)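 Hyperlipidemia induced in male Wistar rats by ip Triton WR 1339 (200 mg/kg, aqueous). Test compounds in saline given ip 1 h later; saline-only controls. Blood drawn from the aorta 24 h later. Plasma total cholesterol, LDL-cholesterol and triglycerides measured with commercial kits in duplicate. Values are means of 8–10 rats per compound.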

Rattus norvegicus [3] = test: Antidyslipidemic activity against triton WR-1339-induced hyperlipidemia in rat assessed as reduction in plasma total cholesterol level at 56 umol/kg, ip after 24 hrs relative to control; assay type: functional; parameters: scale not given: the % may be the effect or the level left; how it was run: as §1
Rattus norvegicus [4] = test: Antidyslipidemic activity against triton WR-1339-induced hyperlipidemia in rat assessed as reduction in plasma LDL-cholesterol level at 56 umol/kg, ip after 24 hrs relative to control; assay type: functional; parameters: scale not given: the % may be the effect or the level left; how it was run: as §1
[5] = (§2) Inhibition of soybean lipoxygenase measured for 6 mins; parameters: species or system Glycine max
How it was run: (§3)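 Soybean lipoxygenase (250 U/mL) with sodium linoleate (100 µM) as substrate in Tris-HCl pH 9.0. Compounds added in 60% ethanol. Absorbance at 234 nm followed for 6 min at 28 °C. Each concentration assayed twice.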

Glycine max [6] = test: Inhibition of soybean lipoxygenase at up to 150 uM; conditions: TDE = time-dependent effect; how it was run: as §3
Glycine max [7] = test: as §2; how it was run: as §3

| SMILES | Activity (Rattus norvegicus [1]) | IC50 (Liver microsomes) [µM] | IC50 (Squalene synthase) [µM] | Activity (Rattus norvegicus [2]) [%] | Activity (Rattus norvegicus [3]) [%] | Activity (Rattus norvegicus [4]) [%] | IC50 [5] [µM] | inhibition (Glycine max [6]) | inhibition (Glycine max [7]) |
| --- | --- | --- | --- | --- | --- | --- | --- | --- | --- |
| Br.CN1CC(O)(c2ccc3ccccc3c2)OC2CCCCC21 (stereo unspecified) | 54% | 600 | 15.1 | 51 | 43 | 39 | > 300 | – | – |
| Br.COc1ccc2cc(C3(O)CN(C)CCO3)ccc2c1 (stereo unspecified) | 58% | 900 | 155 | 51 | 62 | 24 | 20 | tde | Dose-dependent effect |
| CN1CC(O)(c2ccc(-c3ccccc3)cc2)OC2CCCCC21 (stereo unspecified) | – | – | – | 49 | 54 | 51 | 110 | – | – |
| Br.CN1CC(O)(c2ccc(-c3ccc4ccccc4c3)cc2)OC2CCCCC21 (stereo unspecified) | – | 118 | 0.8 | 32 | 43 | 48 | > 100 | – | – |
| CC(C)(Sc1cc(C(C)(C)C)c(O)c(C(C)(C)C)c1)Sc1cc(C(C)(C)C)c(O)c(C(C)(C)C)c1 [PROBUCOL] | – | – | – | 11 | 18 | 18 | – | – | – |
| Br.COc1ccc2cc(-c3ccc(C4(O)CN(C)CCO4)cc3)ccc2c1 (stereo unspecified) | – | 30 | 6.9 | 30 | 41 | 9 | > 100 | – | – |
| Br.COc1ccc2cc(-c3ccc(C4(O)CN(C)C5CCCCC5O4)cc3)ccc2c1 (stereo unspecified) | Active | 48 | 1.4 | 82 | 32 | 54 | > 100 | – | – |
| Br.COc1ccc2cc(C3(O)CN(C)C4CCCCC4O3)ccc2c1 (stereo unspecified) | 53% | 220 | 40 | 47 | 36 | 33 | 84 | tde | Dose-dependent effect |
| Br.COc1ccc2cc(-c3ccc(C4(O)CN5CCCCC5CO4)cc3)ccc2c1 (stereo unspecified) | Active | 65 | 18 | 6 | 19 | 29 | > 100 | – | – |
| COc1ccc2cc([C@H](C)C(=O)O)ccc2c1 [NAPROXEN] | 51% | – | – | – | – | – | 24 | – | – |
| Br.OC1(c2ccc(-c3ccc4ccccc4c3)cc2)CN2CCCCC2CO1 (stereo unspecified) | Active | 117 | – | 34 | 49 | 33 | > 100 | – | – |
| Br.CN1CCOC(O)(c2ccc3ccccc3c2)C1 (stereo unspecified) | Active | 640 | 135 | 40 | 51 | 36 | > 300 | – | – |
| Br.COc1ccc2cc(C3(O)CN4CCCCC4CO3)ccc2c1 (stereo unspecified) | Active | 390 | 18.7 | 37 | 45 | 46 | 53 | tde | Dose-dependent effect |
| Br.OC1(c2ccc3ccccc3c2)CN2CCCCC2CO1 (stereo unspecified) | Active | 440 | 130 | 41 | 33 | 42 | > 300 | – | – |
| Br.CN1CCOC(O)(c2ccc(-c3ccc4ccccc4c3)cc2)C1 (stereo unspecified) | Active | 71 | 1.9 | 28 | 37 | 59 | > 100 | – | – |
